Measured values reported in ChEMBL document CHEMBL4715687, “A benzoxazole derivative as an inhibitor of anaerobic choline metabolism by human gut microbiota” (RSC Med Chem, 2020).
Calls of active or inactive are those of the source. The calls are words filed in the database; no cut-off is given here.

Experiments:
[1] = Metabolic stability in human intestinal S9 fraction assessed as parent compound remaining at 33 uM incubated for 2 hrs by LC/MS/MS analysis; assay type: ADME, subcellular, Intestine; settings: read-out: Stabilty
Outline: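 Mixed-gender human intestinal S9 (4 mg mL−1 stock) in 100 mM potassium phosphate pH 7.4 with NADPH cofactor, 6 mM MgCl2 and 1 mM EDTA. Compound at 33 μM final, in triplicate, 2 h at 37 °C. No-cofactor negative control. Supernatant diluted and percent intact compound quantified by LC-MS/MS.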

[2] = target: T1, Choline trimethylamine-lyase (Desulfovibrio alaskensis, UniProt Q30W70); test: (§1) Inhibition of N-terminal His6-tagged Desulfovibrio desulfuricans G20 CutC encoding 52 residues assessed as reduction in acetaldehyde using choline as substrate in presence of NADH-dependent yeast alcohol dehydrogenase by UV-Vis absorbance based assay
T1 sequence (Q30W70 whole entry): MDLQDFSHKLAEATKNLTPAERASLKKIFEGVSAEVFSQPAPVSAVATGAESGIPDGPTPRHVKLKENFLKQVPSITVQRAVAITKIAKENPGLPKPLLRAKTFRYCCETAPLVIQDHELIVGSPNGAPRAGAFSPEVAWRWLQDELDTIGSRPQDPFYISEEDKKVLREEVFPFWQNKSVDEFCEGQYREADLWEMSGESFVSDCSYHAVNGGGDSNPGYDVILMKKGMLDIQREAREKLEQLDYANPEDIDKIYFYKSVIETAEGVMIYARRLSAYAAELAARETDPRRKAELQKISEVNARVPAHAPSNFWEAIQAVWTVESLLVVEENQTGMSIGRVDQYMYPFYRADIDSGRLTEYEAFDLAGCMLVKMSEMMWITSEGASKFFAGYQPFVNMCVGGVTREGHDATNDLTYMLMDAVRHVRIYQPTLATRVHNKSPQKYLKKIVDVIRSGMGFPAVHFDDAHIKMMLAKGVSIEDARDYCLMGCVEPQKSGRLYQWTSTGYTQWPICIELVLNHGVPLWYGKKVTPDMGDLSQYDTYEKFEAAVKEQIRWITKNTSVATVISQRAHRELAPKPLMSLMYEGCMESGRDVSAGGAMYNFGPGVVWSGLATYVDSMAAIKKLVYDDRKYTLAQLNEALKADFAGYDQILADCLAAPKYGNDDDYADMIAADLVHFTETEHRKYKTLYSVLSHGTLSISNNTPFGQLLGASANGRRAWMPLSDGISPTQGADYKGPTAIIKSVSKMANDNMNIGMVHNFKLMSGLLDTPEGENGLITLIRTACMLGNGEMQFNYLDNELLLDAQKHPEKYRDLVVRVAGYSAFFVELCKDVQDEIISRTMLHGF

[3] = Inhibition of CutC in Escherichia coli MS 200-1 assessed as reduction in d9-TMA formation using d9-choline chloride as substrate incubated for 4 hrs under anaerobic condition by LC-MS-MS analysis
[4] = Inhibition of CutC (unknown origin) in human feces assessed as reduction in TMA production using choline as substrate by LC-MS/MS analysis; assay type: tissue-based, Bacteria
[5] = test system: Bacteria; test: Non-competitive inhibition of CutC (unknown origin) assessed as reduction in Vmax with constant Km using choline as substrate at 5 uM by Lineweaver-Burk plot based Michelis-Menten analysis
Outline: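 D. desulfuricans G20 CutC (20 μM) activated by CutD (40 μM) with dithionite (150 μM) and SAM (200 μM), anaerobic, in 50 mM potassium phosphate pH 8.0 with 50 mM KCl for 1 h, then diluted 20-fold. Coupled to yeast ADH (0.4 μM) with NADH (200 μM). Choline varied, inhibitor absent or at 5 μM. A340 read every 20 s for 10 min. Kinetics by Michaelis–Menten and Lineweaver–Burk plots, n = 3.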

[6] = test system: Bacteria; test: Binding affinity to CutD (unknown origin) by CM5 sensor chip immobilization based surface plasmon resonance analysis
[7] = test system: Saccharomyces cerevisiae; test: Effect on alcohol dehydrogenase activity in yeast at 5 to 50 uM in presence of NADH by colorimetric assay; settings: dose 5-50 µM
[8] = target: T2, Choline trimethylamine-lyase (Desulfovibrio alaskensis) (UniProt Q30W70); test: as §1
T2 sequence (whole entry): T1 sequence (Q30W70 whole entry)

[9] = (§2) Binding affinity to CutC (unknown origin) by CM5 sensor chip immobilization based surface plasmon resonance analysis; design: species or system Bacteria
[10] = test system: Bacteria; test: as §2
[11] = test system: Escherichia coli; test: Effect on d9-choline uptake in Escherichia coli MS 200-1 at 50 uM incubated for 15 mins by LC-MS/MS analysis; assay type: functional

Compound | remaining at 2 h, 33 µM [1] [%] | IC50 [2] [µM] | EC50 [3] [µM] | other results
CN1CCC(NC(=O)NCCNc2ccccn2)CC1 | > 90 | 199 | 354 | –
O=C(NC1CCCCC1CO)c1cc(F)cc2[nH]cnc12 (stereo unspecified) | > 90 | > 500 | > 1000 | –
CC(C)Nc1cccc(C(=O)NCCCN2CCC(O)CC2)c1 | > 90 | 210 | 376 | –
O=C1NCCCCC1NC(=O)N1CCCc2cc(F)ccc21 (stereo unspecified) | > 90 | > 500 | > 1000 | –
CN1CC=C[C@H](O)C1 | – | – | 11 | EC50 [4]: 83.9 µM
O=S(=O)(NCC1CCCC1O)c1ccc2cn[nH]c2c1 (stereo unspecified) | > 90 | 301 | 488 | –
Cc1cccc(NC2CCN(C(=O)Nc3cn[nH]c3)CC2)n1 | > 90 | 85 | 143 | –
COc1cc(CCNC(=O)NC2CCCCC2CO)ccc1F (stereo unspecified) | > 90 | 212 | 409 | –
O=C(CCc1ccccc1OC(F)(F)F)NC1CCCCNC1=O (stereo unspecified) | > 90 | > 500 | > 1000 | –
C[N+](C)(C)CC=O [BETAINE ALDEHYDE] | – | 26 | – | –
Cc1cc(C(=O)NC2CCNCC2)no1 | > 90 | > 500 | > 1000 | –
O=C(NCc1nc(-c2ccccc2)n[nH]1)NC1CCC(O)CC1 (stereo unspecified) | > 90 | 49 | 79 | –
Cn1c(N)nc2c(ncn2[C@@H]2O[C@H](CO)[C@@H](O)[C@H]2O)c1=O | > 90 | 110 | 175 | –
Cc1ccc(-n2nc(NC3CCN(C(N)=O)CC3)cc2C)cc1 | > 90 | > 500 | > 1000 | –
O=C(Nc1ccc(N2CCOCC2)nc1)NC1CCCCNC1=O (stereo unspecified) | > 90 | 167 | 298 | –
CC(O)CNC(=O)NC1CCN(Cc2ccccn2)CC1 (stereo unspecified) | > 90 | 73 | 87 | –
O=C(NC1CC1)C1CCN(Cc2nc3cc(F)ccc3o2)CC1 | > 90 | 2.4 | 5.4 | inhibition [5]: Active; Activity [6]: Active; EC50 [4]: 38 µM; Activity [7]: inactive; inhibition [8]: Dose-dependent effect; Kd [9]: 4.05 µM; Activity [10]: Dose-dependent effect; Activity [11]: inactive
